According to ChEMBL document CHEMBL3259712, “New 5-unsubstituted dihydropyridines with improved CaV1.3 selectivity as potential neuroprotective agents against ischemic injury” (J Med Chem, 2014):
Calls of active or inactive are those of the source. The rule behind the calls is not given here.

How the values were obtained:
SH-SY5Y [1] = experiment: Neuroprotective activity against rotenone-oligomycin A-induced oxidative stress in human SH-SY5Y cells assessed as protection incubated with rot/oligo for 8 hrs followed by treated with compound at 5 uM for 16 hrs by MTT assay relative to control; type: functional
Procedure, shortened: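 SH-SY5Y cells cultured 24 h, then exposed to rotenone/oligomycin A (30/10 μM) for 8 h at 37 °C. Stressor was removed and cells incubated 16 h with compound in 1% FBS medium. Melatonin 0.3 μM was the positive control, and compounds were used at 5 μM. Viability by MTT; % protection against basal as 100%, normalized to rot/olig toxicity; five to seven cultures in triplicate.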

SH-SY5Y [2] = experiment: Neuroprotective activity against rotenone-oligomycin A-induced oxidative stress in human SH-SY5Y cells assessed as survival at 5 uM co-incubated rot/oligo for 24 hrs by MTT assay (Rvb =65.6 +/- 1.3%); type: functional; details: read-out: Survival
SH-SY5Y [3] = experiment: Neuroprotective activity against K+ induced Ca2+ overload in human SH-SY5Y cells assessed as survival at 5 uM after 24 hrs by MTT assay (reference value: 52.1 +/- 3.5%); type: functional; details: read-out: Survival
SH-SY5Y [4] = experiment: Neuroprotective activity against rotenone-oligomycin A-induced oxidative stress in human SH-SY5Y cells assessed as survival incubated with rot/oligo for 8 hrs followed by treated with compound at 5 uM for 16 hrs by MTT assay (Rvb =70.6 +/- 1.8%); type: functional; details: read-out: Survival
Procedure, shortened: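 SH-SY5Y cells cultured 24 h, then exposed to rotenone/oligomycin A (30/10 μM) for 8 h at 37 °C. Stressor removed; compound in 1% FBS medium added for 16 h. DMSO-only control. MTT reduction (5 mg/mL, 2 h, 37 °C; OD 540 nm). Survival relative to untreated basal; mean ± SEM of five to seven cultures in triplicate.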

SH-SY5Y [5] = experiment: Neuroprotective activity against K+ induced Ca2+ overload in human SH-SY5Y cells assessed as protection at 5 uM after 24 hrs by MTT assay relative to control; type: functional
Procedure, shortened: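 SH-SY5Y cells, 1 × 10⁵/well, 1% FBS medium, up to 13 passages. Compound diluted from 10⁻² M DMSO stock to 5 μM and co-incubated 24 h with 70 mM K⁺ (hypertonic); DMSO-only controls. MTT at 5 mg/mL for 2 h at 37 °C, read at 540 nm. % protection computed against basal as 100% survival and normalized to K⁺ toxicity; at least five cultures in triplicate.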

[6] = molecular target: Voltage-dependent L-type calcium channel subunit alpha-1C (Rattus norvegicus, UniProt P22002); experiment: Inhibition of rat Cav1.2 channel in rat mesenteric artery assessed as relaxation of 70 mM K+ induced contraction; type: tissue-based; details: for inhibition (INH): rat
Procedure, shortened: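 Third-order mesenteric artery segments (2 mm) from 6-month-old Wistar Kyoto rats on a wire myograph, isometric tension, Krebs−Henseleit at 37 °C, pH 7.4. Segments equilibrated, stretched to optimal diameter, tested with 120 mM KCl, endothelium checked with 10 μM acetylcholine.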

[7] = molecular target: Voltage-dependent L-type calcium channel subunit alpha-1D (Homo sapiens, UniProt Q01668); experiment: Inhibition of human Cav1.3 channel in human SH-SY5Y cells assessed as 70 mM K+ induced calcium elevation compound treated 15 mins before stimulus by Fluo-4/AM assay; type: cell-based
Procedure, shortened: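 SH-SY5Y cells grown 2 days, loaded with 10 μM Fluo-4/AM for 1 h at 37 °C in serum-free medium, washed with Krebs-HEPES and held 15 min at room temperature. Compound applied 15 min before 70 mM KCl.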

SH-SY5Y [8] = experiment: Neuroprotective activity against rotenone-oligomycin A-induced oxidative stress in human SH-SY5Y cells assessed as protection at 5 uM co-incubated rot/oligo for 24 hrs by MTT assay relative to control; type: functional
Procedure, shortened: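 SH-SY5Y cells in 1% FBS medium co-incubated 24 h with compound and rotenone/oligomycin A (30/10 μM). Melatonin 0.3 μM was the positive control, and compounds were used at 5 μM. Viability by MTT reduction at 540 nm. % protection computed against basal as 100% and normalized to rot/olig toxicity; five to seven cultures in triplicate.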

Hippocampus = experiment: Neuroprotective activity against oxygen-glucose deprivation induced-oxidative stress in rat hippocampal slices assessed as maximum protection treated at 10 uM during 120 mins of reoxygenation period by MTT assay (Rvb =40%); type: functional
Procedure, shortened: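 Transverse hippocampal slices ([…] as printed) from adult male Sprague−Dawley rats (275−325 g). After 30 min stabilization, 15 min OGD at 37 °C in glucose-free Krebs (2-deoxyglucose) under 95% N₂/5% CO₂, then 120 min reoxygenation in oxygenated Krebs with compound (1, 3, 10 μM) present. MTT at 0.5 mg/mL for 30 min at 37 °C; control slices set as 100%; five experiments.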

[9] = Selectivity ratio of IC50 for human Cav1.3 channel to IC50 for rat Cav1.2 channel
SH-SY5Y [10] = experiment: Neuroprotective activity against K+ induced Ca2+ overload in human SH-SY5Y cells assessed as protection at 0.3 uM after 24 hrs by MTT assay relative to control; type: functional
SH-SY5Y [11] = experiment: Neuroprotective activity against K+ induced Ca2+ overload in human SH-SY5Y cells assessed as survival at 0.3 uM after 24 hrs by MTT assay (reference value: 52.1 +/- 3.5%); type: functional; details: read-out: Survival

Chain of Voltage-dependent L-type calcium channel subunit alpha-1C (P22002 whole entry): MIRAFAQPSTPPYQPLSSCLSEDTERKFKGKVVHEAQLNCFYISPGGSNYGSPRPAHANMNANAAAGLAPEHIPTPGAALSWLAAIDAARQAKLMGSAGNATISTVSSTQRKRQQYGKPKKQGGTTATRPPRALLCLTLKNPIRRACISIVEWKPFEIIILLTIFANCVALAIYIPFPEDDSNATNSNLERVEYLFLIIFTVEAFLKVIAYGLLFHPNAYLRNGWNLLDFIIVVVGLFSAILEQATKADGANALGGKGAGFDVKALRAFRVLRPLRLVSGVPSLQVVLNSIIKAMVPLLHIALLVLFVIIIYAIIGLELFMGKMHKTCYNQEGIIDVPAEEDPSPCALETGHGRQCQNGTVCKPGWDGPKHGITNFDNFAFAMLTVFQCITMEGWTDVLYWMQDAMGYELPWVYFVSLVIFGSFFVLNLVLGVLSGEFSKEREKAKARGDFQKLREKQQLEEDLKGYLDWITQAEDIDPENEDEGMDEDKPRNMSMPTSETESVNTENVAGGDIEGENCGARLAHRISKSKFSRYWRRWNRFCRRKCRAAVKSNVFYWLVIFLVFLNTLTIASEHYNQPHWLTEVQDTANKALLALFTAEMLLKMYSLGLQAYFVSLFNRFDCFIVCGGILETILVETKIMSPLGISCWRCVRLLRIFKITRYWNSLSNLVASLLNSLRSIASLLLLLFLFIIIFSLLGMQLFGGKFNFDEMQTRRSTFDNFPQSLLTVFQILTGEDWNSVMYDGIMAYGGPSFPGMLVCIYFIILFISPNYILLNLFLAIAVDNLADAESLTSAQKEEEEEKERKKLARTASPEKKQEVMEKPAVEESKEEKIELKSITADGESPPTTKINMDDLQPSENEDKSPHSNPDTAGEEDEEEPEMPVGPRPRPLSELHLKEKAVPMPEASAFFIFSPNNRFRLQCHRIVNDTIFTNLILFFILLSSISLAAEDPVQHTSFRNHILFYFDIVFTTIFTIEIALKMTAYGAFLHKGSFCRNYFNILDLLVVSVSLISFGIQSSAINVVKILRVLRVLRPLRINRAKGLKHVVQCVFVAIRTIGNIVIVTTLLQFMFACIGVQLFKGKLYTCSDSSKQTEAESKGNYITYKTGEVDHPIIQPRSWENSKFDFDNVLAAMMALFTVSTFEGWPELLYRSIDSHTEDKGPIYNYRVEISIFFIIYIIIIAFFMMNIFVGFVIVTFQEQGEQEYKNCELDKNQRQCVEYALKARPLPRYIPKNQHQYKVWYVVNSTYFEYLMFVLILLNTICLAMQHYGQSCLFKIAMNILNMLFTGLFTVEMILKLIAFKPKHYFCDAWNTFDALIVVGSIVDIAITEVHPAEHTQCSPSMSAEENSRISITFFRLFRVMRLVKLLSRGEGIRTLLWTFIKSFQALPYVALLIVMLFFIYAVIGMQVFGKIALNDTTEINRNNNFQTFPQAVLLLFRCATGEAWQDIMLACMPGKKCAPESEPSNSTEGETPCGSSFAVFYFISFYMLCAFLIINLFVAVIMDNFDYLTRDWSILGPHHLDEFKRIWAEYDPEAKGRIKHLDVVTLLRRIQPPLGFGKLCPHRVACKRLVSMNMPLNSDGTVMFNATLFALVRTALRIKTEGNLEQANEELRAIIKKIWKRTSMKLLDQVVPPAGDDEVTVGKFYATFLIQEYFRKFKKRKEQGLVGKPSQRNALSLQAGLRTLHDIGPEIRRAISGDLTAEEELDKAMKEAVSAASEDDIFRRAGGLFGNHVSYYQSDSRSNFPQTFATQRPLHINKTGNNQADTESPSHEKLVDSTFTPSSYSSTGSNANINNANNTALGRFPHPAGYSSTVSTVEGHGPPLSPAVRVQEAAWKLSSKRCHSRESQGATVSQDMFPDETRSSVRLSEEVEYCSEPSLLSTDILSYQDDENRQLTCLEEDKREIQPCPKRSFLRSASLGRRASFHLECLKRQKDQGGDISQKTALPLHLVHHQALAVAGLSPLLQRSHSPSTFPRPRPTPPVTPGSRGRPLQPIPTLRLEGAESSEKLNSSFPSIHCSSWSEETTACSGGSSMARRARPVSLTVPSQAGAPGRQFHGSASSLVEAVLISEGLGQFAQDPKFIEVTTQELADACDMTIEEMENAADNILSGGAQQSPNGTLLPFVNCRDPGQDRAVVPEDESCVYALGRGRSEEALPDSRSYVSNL
Chain of Voltage-dependent L-type calcium channel subunit alpha-1D (Q01668 whole entry): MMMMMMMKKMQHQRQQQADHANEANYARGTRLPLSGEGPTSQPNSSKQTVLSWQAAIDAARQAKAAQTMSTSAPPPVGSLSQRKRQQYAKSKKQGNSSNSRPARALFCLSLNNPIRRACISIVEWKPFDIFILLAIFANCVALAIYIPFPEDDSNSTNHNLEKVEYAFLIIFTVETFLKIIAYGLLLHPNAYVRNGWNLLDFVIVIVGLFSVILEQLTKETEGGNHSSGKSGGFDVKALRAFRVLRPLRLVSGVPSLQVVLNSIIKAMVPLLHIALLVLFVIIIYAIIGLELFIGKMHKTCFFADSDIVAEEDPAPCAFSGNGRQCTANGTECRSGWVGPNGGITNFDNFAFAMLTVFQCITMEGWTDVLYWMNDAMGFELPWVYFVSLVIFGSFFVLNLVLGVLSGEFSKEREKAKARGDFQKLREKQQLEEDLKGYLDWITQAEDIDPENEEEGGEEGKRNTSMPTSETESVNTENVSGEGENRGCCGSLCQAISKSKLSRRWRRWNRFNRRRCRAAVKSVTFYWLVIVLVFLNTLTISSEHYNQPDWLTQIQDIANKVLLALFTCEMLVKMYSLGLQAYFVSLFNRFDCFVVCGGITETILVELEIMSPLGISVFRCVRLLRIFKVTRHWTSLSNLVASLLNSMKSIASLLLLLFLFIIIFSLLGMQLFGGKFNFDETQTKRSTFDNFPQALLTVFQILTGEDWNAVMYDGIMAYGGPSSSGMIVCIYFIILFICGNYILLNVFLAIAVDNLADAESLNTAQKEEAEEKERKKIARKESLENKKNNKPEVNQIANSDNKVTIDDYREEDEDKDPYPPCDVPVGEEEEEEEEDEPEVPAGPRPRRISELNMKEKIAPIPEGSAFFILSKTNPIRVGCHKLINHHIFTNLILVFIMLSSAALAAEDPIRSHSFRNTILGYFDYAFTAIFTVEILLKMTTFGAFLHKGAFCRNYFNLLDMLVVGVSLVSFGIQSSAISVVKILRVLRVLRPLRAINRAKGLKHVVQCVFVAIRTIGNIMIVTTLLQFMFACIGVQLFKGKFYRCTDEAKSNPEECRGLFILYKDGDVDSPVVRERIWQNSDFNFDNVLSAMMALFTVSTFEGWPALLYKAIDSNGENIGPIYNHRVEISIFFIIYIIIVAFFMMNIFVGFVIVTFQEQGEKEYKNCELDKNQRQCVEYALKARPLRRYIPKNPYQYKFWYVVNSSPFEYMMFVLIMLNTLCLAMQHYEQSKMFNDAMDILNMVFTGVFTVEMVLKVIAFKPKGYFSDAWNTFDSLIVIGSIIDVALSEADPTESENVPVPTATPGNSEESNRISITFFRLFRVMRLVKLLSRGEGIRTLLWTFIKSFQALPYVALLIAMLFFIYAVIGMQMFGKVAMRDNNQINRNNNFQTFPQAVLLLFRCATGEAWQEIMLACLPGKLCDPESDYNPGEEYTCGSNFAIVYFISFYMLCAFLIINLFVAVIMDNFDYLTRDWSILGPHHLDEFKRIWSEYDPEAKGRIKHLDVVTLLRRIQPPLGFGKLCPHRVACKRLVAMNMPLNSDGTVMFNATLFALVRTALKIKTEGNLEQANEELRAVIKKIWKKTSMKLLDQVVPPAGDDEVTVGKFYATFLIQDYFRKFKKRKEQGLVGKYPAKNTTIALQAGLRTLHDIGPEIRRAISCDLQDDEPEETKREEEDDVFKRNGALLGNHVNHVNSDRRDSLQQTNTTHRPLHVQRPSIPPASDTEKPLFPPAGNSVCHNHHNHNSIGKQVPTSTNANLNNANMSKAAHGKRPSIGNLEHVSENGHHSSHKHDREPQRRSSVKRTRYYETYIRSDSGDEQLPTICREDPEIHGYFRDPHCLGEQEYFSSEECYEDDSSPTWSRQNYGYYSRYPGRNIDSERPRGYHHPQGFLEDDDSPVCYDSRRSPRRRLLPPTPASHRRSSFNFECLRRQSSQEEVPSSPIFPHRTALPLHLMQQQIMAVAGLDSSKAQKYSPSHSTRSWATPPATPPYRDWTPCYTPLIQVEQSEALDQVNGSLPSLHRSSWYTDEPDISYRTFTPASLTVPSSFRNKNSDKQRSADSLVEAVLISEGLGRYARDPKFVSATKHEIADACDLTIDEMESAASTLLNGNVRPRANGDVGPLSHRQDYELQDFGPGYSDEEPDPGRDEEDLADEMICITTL

Row | Structure (SMILES) | Activity (SH-SY5Y [1]) [%] | viability at 5 µM (SH-SY5Y [2]) [%] | viability at 5 µM (SH-SY5Y [3]) [%] | viability at 5 µM (SH-SY5Y [4]) [%] | Activity (SH-SY5Y [5]) [%] | inhibition (INH) [6] | IC50 [7] [µM] | Activity (SH-SY5Y [8]) [%] | inhibition [7] [%] | Activity (Hippocampus) | Ratio IC50 [9] | IC50 [6] [µM] | Activity (SH-SY5Y [10]) [%] | viability at 0.3 µM (SH-SY5Y [11]) [%]
1 | COc1ccc(C2C=C(c3ccccc3)NC(C)=C2C(=O)SC(C)(C)C)cc1 (stereo not given) | 38.6 | 82.3 | 66.7 | 81.8 | 31.3 | Dose-dependent effect | 26.8 | 45.7 | – | – | – | – | – | –
2 | CCOC(=O)C1=C(C)NC(c2ccccc2)=CC1c1ccccc1 (stereo not given) | – | 78.4 | 67.6 | – | 34.6 | – | 18.7 | 32.5 | – | – | – | – | – | –
3 | CCOC(=O)C1=C(C)NC(c2ccc(C)cc2)=CC1c1ccccc1[N+](=O)[O-] (stereo not given) | – | 69.9 | 62.9 | – | 22.1 | – | 44.1 | 11.7 | – | – | – | – | – | –
4 | CCOC(=O)C1=C(C)NC(c2ccc(Cl)cc2)=CC1c1ccccc1[N+](=O)[O-] (stereo not given) | – | 60 | 59.3 | – | 13.7 | – | 57.1 | – | – | – | – | – | – | –
5 | CC(=O)C1=C(C)NC(c2ccccc2)=CC1c1ccccc1 (stereo not given) | 21.7 | 87.3 | 67.4 | 76.7 | 32.5 | Dose-dependent effect | 27.1 | 61.9 | – | – | – | – | – | –
6 | CCOC(=O)C1=C(C)NC(c2ccc(Cl)cc2)=CC1c1ccccc1 (stereo not given) | – | 82.7 | 69.4 | – | 36.6 | – | 9.3 | 46.2 | – | – | – | – | – | –
7 | CCOC(=O)C1=C(C)NC(c2ccc(Cl)cc2)=CC1c1cccc(OC)c1 (stereo not given) | 20.5 | 81.9 | 72.7 | 76.6 | 40.1 | – | 15.1 | 47.8 | 48 | – | – | – | – | –
8 | CCOC(=O)C1=C(C)NC(c2ccc(Cl)cc2)=CC1c1ccc(Cl)cc1 (stereo not given) | – | 69.9 | 65.1 | – | 24.8 | Dose-dependent effect | 28.4 | 11.9 | – | – | – | – | – | –
9 | CC1=C(C(=O)SC(C)(C)C)C(c2ccc(C)cc2)C=C(c2ccccc2)N1 (stereo not given) | 43.3 | 83.3 | 67.4 | 83.4 | 30.4 | – | 56.2 | 49.4 | – | – | – | – | – | –
10 | C=CCOC(=O)C1=C(C)NC(c2ccc(Cl)cc2)=CC1c1ccccc1 (stereo not given) | 44.1 | 79.7 | 68.7 | 84.3 | 29.8 | Dose-dependent effect | 18.5 | 41.5 | – | – | – | – | – | –
11 | CC1=C(C(=O)SC(C)(C)C)C(c2ccc(Br)cc2)C=C(c2ccc(C)cc2)N1 (stereo not given) | 12.3 | 85.7 | 67.2 | 74.2 | 34.5 | Dose-dependent effect | 59.6 | 57.9 | – | – | – | – | – | –
12 | CC1=C(C(=O)SC(C)(C)C)C(/C(C)=C/c2ccccc2)C=C(c2ccccc2)N1 (stereo not given) | 52.2 | 83.7 | 69 | 86.2 | 35.3 | Dose-dependent effect | 63.1 | 52.4 | – | 45% | 3.1 | 20.3 | – | –
13 | CC1=C(C(=O)SC(C)(C)C)C(c2ccc(C)cc2)C=C(c2ccc(C)cc2)N1 (stereo not given) | – | 79.9 | 69.9 | – | 36.2 | – | > 100 | 36.2 | – | – | – | – | – | –
14 | CCCC1=C(C(=O)OCC)C(c2ccccc2)C=C(c2ccccc2)N1 (stereo not given) | 34.8 | 80.5 | 65.4 | 80.6 | 23.3 | – | 9.9 | 42.9 | – | – | – | – | – | –
15 | CC1(C)CC(=O)C2=C(C1)NC(c1ccccc1)=CC2c1ccccc1 (stereo not given) | – | 74.6 | 64 | – | 21.4 | Dose-dependent effect | 2.8 | 26.9 | 79 | – | 8.3 | 0.34 | – | –
16 | COC(=O)C1=C(C)NC(C)=C(C(=O)OC)C1c1ccccc1[N+](=O)[O-] [NIFEDIPINE] | 11.7 | 78.4 | 62.9 | 73.8 | 20 | Dose-dependent effect | – | 29.3 | – | inactive | – | – | 15.8 | 58.7
17 | CCOC(=O)C1=C(C)NC(c2ccc(C)cc2)=CC1c1cccs1 (stereo not given) | 25.6 | 81.9 | 75.6 | 77.5 | 50.7 | – | 14.9 | 45.3 | 36 | – | – | – | – | –
18 | CCOC(=O)C1=C(C)NC(c2ccccc2)=CC1c1ccc(OC)cc1 (stereo not given) | 42 | 81.3 | 69.4 | 83.5 | 34.1 | Dose-dependent effect | 29.8 | 46.2 | – | – | – | – | – | –
19 | CCOC(=O)C1=C(CC)NC(c2ccccc2)=CC1c1ccccc1 (stereo not given) | – | 77.4 | 67.3 | – | 31.4 | – | 12.8 | 32.8 | – | – | – | – | – | –
20 | CCOC(=O)C1=C(C)NC(c2ccccc2)=CC1c1ccc(C)cc1 (stereo not given) | 60.1 | 83.5 | 72.3 | 88 | 39.8 | Dose-dependent effect | 20.6 | 53.3 | 43 | 45% | 1.9 | 10.6 | – | –
21 | O=C1CCCC2=C1C(c1ccccc1)C=C(c1ccccc1)N2 (stereo not given) | – | 80.3 | 66.4 | – | 28.2 | – | 24 | 39.8 | – | – | – | – | – | –
22 | CC1=C(C(=O)SC(C)(C)C)C(c2ccccc2)C=C(c2ccccc2)N1 (stereo not given) | – | 79.5 | 68 | – | 34.1 | Dose-dependent effect | 95.8 | 39.6 | – | – | – | – | – | –
23 | CCOC(=O)C1=C(C)NC(c2ccco2)=CC1c1ccc(C)cc1 (stereo not given) | 33.2 | 78 | 68.5 | 79.9 | 32 | Dose-dependent effect | 55.5 | 36.6 | – | – | – | – | – | –
24 | CCOC(=O)C1=C(C)NC(c2ccccc2)=CC1c1ccc([N+](=O)[O-])cc1 (stereo not given) | – | 64.6 | 64.6 | – | 23.5 | – | 12.2 | – | – | – | – | – | – | –
